Bioassay records as filed in PubChem.
GPR7 antagonist: blocks human GPR7 receptor signaling; inhibition, % at 4.4 µM; 290,000 compounds, 1.1% hits; GPR7-expressing cells, fluorescence antagonist assay; AID 1861; in the data active means inhibition above about 16%, passing the limit was not always enough;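 further: cells stimulated with the agonist NPW; 0% = agonist with vehicle and 100% = vehicle without agonist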
Target sequence (P48145 whole entry, looked up): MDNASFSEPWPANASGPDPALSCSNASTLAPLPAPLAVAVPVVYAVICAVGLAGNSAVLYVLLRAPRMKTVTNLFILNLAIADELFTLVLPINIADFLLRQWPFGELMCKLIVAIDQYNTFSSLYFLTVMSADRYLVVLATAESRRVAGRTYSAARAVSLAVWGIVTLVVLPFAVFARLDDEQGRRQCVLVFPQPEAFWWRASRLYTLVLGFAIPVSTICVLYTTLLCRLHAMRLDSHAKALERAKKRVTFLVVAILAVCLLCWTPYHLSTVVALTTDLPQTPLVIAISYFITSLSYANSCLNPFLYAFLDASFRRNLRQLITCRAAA
TAAR1 agonist: agonists of human TAAR1; 360,000 compounds, 0.99% hits; CHO RD-HGA16 TAAR1, Fluo-8 calcium fluorescence; vehicle wells 0%, saturating PEA agonist 100%; activation, % at 3 µM; AID 624467; Q96RJ0;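 active means activation above the mean activation of all test compounds in the run plus 3 SD, cut at about 38% in these data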
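Test system: RD-HGA16 (CHO) cells co-expressing Gα16 and hTAAR1; dosing: one-point dosing at 3 µM (nominal); timing: 17-24 h seeding, 75 min 37 °C dye, 30 min RT; signal: kinetic Fluo-8 calcium fluorescence; read-out basis: % activation relative to PEA EC100 response; controls: DMSO and PEA EC100; replicates: n 1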
CHO parental Ca: counter-screen for OX1R antagonists: effect in parental CHO cells | inhibition, % at 5.6 µM | AID 463079 | 330,000 compounds, 0.63% hits | parental CHO-K1, ATP-induced calcium, Fluo-8 fluorescence;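 active means inhibition above that plate's mean sample inhibition plus 3 SD, cut at about 26% in these data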;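 further: 0% = ATP-challenged DMSO wells and 100% = DMSO wells without ATP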
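Assay system: untransfected parental CHO cell line. Also added: ATP agonist challenge. Dosing: one dose, 5.6 µM nominal. Measured by: Fluo-8 fluorescence. Read-out: % inhibition. Benchmarks: ATP wells versus no-ATP DMSO wells. Repeats: no replicates.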
TAAR1 antagonist: human TAAR1 antagonism | CHO RD-HGA16 TAAR1, Fluo-8 calcium fluorescence, antagonist | inhibition, % at 3 µM | AID 624466 | 360,000 compounds, 1.5% hits | Q96RJ0;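 active means inhibition above a per-plate cutoff, the mean inhibition of test compounds on that plate plus 3 SD, cut at about 49% in these data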;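 further: 0% = DMSO plus EC80 beta-PEA response and 100% = DMSO alone without agonist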
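Test system: CHO RD-HGA16 cells bearing hTAAR1 | Reagent: β-PEA, EC80 | Compound dosing: 3 µM, single point | Schedule: Dye loading 75 min at 37 °C, then 30 min room temperature | Signal: Calcium fluorescence with Fluo-8 | Evaluation: Percent inhibition of PEA-evoked calcium signal, max/basal emission ratio | Control set: DMSO-only wells and EC80 β-PEA-stimulated wells | Repeats: Singlicate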
OX1R antag-1: blocks the human orexin 1 receptor | inhibition, % at 6.6 µM | OX1R-expressing cells, FRET antagonist read-out | 330,000 compounds, 1.8% hits | O43613; in the data active means inhibition mostly above about 38%, no sharp cut-off; inactive means mostly below about 40%;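 further: 0% = agonist challenge alone and 100% = reference antagonist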
OX1R antag-2: human HCRTR1 antagonism | O43613 | CHO/OX1R cells, Fluo-8 calcium fluorescence, orexin A | 330,000 compounds, 0.43% hits | AID 434989 | inhibition, % at 5 µM;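 active means inhibition above its plate's threshold, mean inhibition of all tested compounds on the plate plus 3 SD, cut at about 37% in these data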;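 further: 0% = orexin A challenge wells and 100% = SB-334867-A antagonist wells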
Active calls of the source: *; · = not tested or not shown. A selection: hits, their analogues and other compounds. The true share with any hit is near 4.6%.

SMILES	GPR7 antagonist	TAAR1 agonist	CHO parental Ca	TAAR1 antagonist	OX1R antag-1	OX1R antag-2
Cn1c(=O)c2c(ncn2CC(=O)OCCCC(=O)c2ccc(Br)cc2)n(C)c1=O	·	4.4	34.7*	-10.3	17.8	38.4
CC(=O)c1ccc(OCC(=O)c2cc(C)n(-c3ccc4c(c3)OCO4)c2C)cc1	-7.5	4.2	52.6*	9.9	32.1	19.1
C[C@H]1CN(C(=O)OC(C)(C)C)CCN1c1ccc(N2CC[C@H](O)C2)c(C#N)c1	·	7.9	·	-3.4	·	·
C=C(CN(C)C)C(=O)c1cc(OC)c(OC)cc1OC	·	1.5	·	-15.9	·	·
O=C(C=Cc1ccc(OCc2ccccc2)cc1)c1c(F)cccc1F	·	-0.2	·	-10.8	·	·
O=S1(=O)CC(N2CC=CC2)CN1Cc1cn(Cc2ccccc2)nn1 (configuration not stated)	·	1.0	·	-15.7	·	·
Cc1nnc(SCC(=O)Nc2nccs2)n(N)c1=O	6.8	0.4	-3.0	-0.8	20.1	-11.4
O=C(N/N=C/c1cn(-c2ccccc2)nc1-c1cc2ccccc2o1)c1ccncc1	10.6	6.7	-28.0	48.2	9.6	-12.8
COC(=O)[C@]12C[C@H](CC(=O)NCC3CCCCC3)C(=O)N(CCc3ccc(OC)c(OC)c3)C1=C[C@H](C(C)(C)C)O[C@@H]2C	·	-1.9	·	-4.5	·	·
Cc1ccnc(NS(=O)(=O)c2cccc3nsnc23)c1	7.7	2.9	-8.5	-18.9	127.0*	3.9
Cc1nnc(N/N=C\c2ccc(-c3ccccc3[N+](=O)[O-])o2)n1N	-7.2	1.7	-5.2	-0.7	56.2*	-12.7
COC(=O)c1sc(NC(=O)c2cc(-c3ccccc3)nc3ccccc23)c(C#N)c1C	-1.1	10.7	-8.3	34.9	71.7*	13.8
O=C(Nc1ccccc1O)C(c1ccccc1)c1ccccc1	18.7	5.0	66.8*	35.1	13.8	22.9
c1ccc(-c2ccccc2OCCOCCN2CCc3ccccc3C2)cc1	15.8*	15.4	-22.6	13.8	17.9	-23.0
COc1ccc(CCN2CC(=O)NC(=O)C2)cc1OC	·	0.6	·	-7.2	·	·
CCN(CC)c1ccc(CNc2ccc3c(c2)ncn3CC)cc1	-18.8	6.1	46.0*	-6.0	-9.2	-0.3
COc1cc(OC)c(/C=C2\C(=O)Nc3ccccc32)c(OC)c1	·	4.6	-7.8	13.5	40.9*	-13.8
COCCNc1nc(Nc2ccccc2Cl)c2sccc2n1	·	0.6	·	29.9	·	·
COc1cc(/C=C2/SC(=S)N(CC3CCCO3)C2=O)ccc1O (configuration not stated)	6.2	41.7*	23.7	42.2	10.6	18.5
COc1cc(/C=C/C(=O)N2CCCc3ccccc32)cc(OC)c1OC	-12.3	10.1	-18.6	52.3*	28.9	-12.3
Cc1cc(C)c2sc(N(CCCN(C)C)C(=O)COc3ccc(Cl)cc3)nc2c1	8.6	34.6	6.7	20.0	14.0	-7.6
O=C(CCN1C(=O)C2CC=CCC2C1=O)Nc1nc(-c2ccc(F)c(F)c2)cs1 (configuration not stated)	·	31.0	6.1	60.3*	4.0	21.9
COc1cccc(C(C)(O)c2nc(-c3ccc(C)c(C)c3)cs2)c1 (configuration not stated)	·	0.6	·	23.8	·	·
CSC1=Nc2ccccc2N=C(N2CCCC2)C1	·	-0.4	·	-0.3	·	·
Cc1nc(C(=O)O)nn1-c1ccc([N+](=O)[O-])cc1	-12.2	-0.7	-3.4	14.8	45.6*	7.1
CCOc1ccc(S(=O)(=O)N2CCOCC2)cc1NS(=O)(=O)c1ccc(OC)c([N+](=O)[O-])c1	·	11.5	-17.4	-17.7	21.4	-31.4
O=C(NCc1ccncc1)c1csc([C@@H]2O[C@H](CO)[C@@H](O)[C@H]2O)n1	·	0.3	·	1.1	·	·
Cn1c(-c2ccc([N+](=O)[O-])cc2)nc2ccccc21	11.5	-0.7	-11.9	-8.1	51.5*	-8.7
O=Nc1c(O)[nH]c2ccc(Cl)c(Cl)c12	·	5.3	·	-3.9	·	·
COc1ccc(CCNC(=O)c2noc(C(C)C)c2[N+](=O)[O-])cc1OC	2.4	0.2	-5.3	8.8	1.6	-11.8
